Assay results taken from PMC10993231 (RSC Advances, 2024).

Experiment: Stability of radiolabeled peptide in human plasma
Assay type: in vitro ADME
Conditions: 37 °C, TLC read-out
In short: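 The peptide was dissolved in DMSO and diluted with water, then iodinated with 131I (3 mCi) and chloramine-T in 0.05 mol L−1 PBS, pH 7.4. The mixture was vortexed 2 min at room temperature and the reaction stopped with sodium metabisulfite. The 131I-peptide was incubated with human plasma at 37 °C for up to 72 h to gauge proteolytic degradation.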

With ^131I-cWIWLYA (head to tail) the “Radioactivity remaining after incubation in human plasma” value (5 h incubation) was greater than 90% and the “Radioactivity remaining after incubation in human plasma” value (72 hours incubation) was 57.5%.
